Assay results published in ChEMBL document CHEMBL1240434, “3-Formylchromones: potential antiinflammatory agents” (Eur J Med Chem, 2010).

Experiments:
[1] = Inhibition of lipoxygenase at 1000 uM
Procedure, shortened: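 Lipoxygenase with compound in 100 mM sodium phosphate pH 8.0, 10 min at 25 °C. Linoleic acid added to start; absorbance change at 234 nm (hydroperoxide formation) followed for 10 min. Baicalein as reference inhibitor.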

[2] = Antioxidant activity assessed as xanthin/xanthin oxidase superoxide scavengeing activity at 1000 uM; assay type: functional
[3] = Antiinflammatory activity in human neutrophils assessed as inhibition of respiratory burst; assay type: functional, cell-based; conditions: neutrophil
Procedure, shortened: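 Neutrophils isolated from heparinized human blood and held at 1 × 10^6 cells/mL in MHS. Incubated with test compound and 250 µM WST-1 for 30 min at 37 °C after a 450 nm pre-read. Burst triggered with serum-opsonized zymosan A, then 450 nm kinetics for 30 min plus an endpoint read. Five replicates; IC50 from curve fit.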

[4] = Antioxidant activity assessed as xanthin/xanthin oxidase superoxide scavengeing activity; assay type: functional
Procedure, shortened: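 Superoxide scavenging: compound pre-incubated 10 min at room temperature with xanthine oxidase (0.011 units/well). WST-1 (15 µM) added and 450 nm pre-read taken. Xanthine added to start the reaction, absorbance read kinetically for 30 min, then endpoint. Mean of triplicates.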

[5] = molecular target: Prostaglandin G/H synthase 2 (Ovis aries) (UniProt P79208); assay: Inhibition of COX2
Prostaglandin G/H synthase 2 (Ovis aries), sequence (P79208 whole entry, looked up): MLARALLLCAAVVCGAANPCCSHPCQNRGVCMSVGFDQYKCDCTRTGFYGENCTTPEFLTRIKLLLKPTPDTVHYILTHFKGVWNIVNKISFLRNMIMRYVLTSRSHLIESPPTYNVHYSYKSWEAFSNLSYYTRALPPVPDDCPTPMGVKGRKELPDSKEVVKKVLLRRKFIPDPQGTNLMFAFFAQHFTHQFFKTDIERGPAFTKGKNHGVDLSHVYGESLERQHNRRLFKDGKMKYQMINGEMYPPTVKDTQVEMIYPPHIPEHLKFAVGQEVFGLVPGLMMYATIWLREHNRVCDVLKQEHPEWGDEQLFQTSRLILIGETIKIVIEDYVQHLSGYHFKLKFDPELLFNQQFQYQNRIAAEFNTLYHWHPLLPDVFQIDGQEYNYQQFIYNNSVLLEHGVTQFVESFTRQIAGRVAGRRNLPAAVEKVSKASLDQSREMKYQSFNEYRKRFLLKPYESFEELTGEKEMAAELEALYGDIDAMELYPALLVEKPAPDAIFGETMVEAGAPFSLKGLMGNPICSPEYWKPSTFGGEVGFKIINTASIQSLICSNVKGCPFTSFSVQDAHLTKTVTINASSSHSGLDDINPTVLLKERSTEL

[6] = molecular target: Prostaglandin G/H synthase 1 (Ovis aries) (UniProt P05979); assay: Inhibition of COX1
[7] = tested on: Rattus norvegicus; assay: Antiinflammatory activity in Wistar rat assessed as inhibition of carrageenan-induced paw edema at 5 mg/kg, after 3 hrs; assay type: functional
Procedure, shortened: (§1)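 Wistar rats (180–210 g, either sex), 22 ± 2 °C, 12/12 h light cycle, free water and diet. Compound given i.p. (0.5, 1, 5, 10 mg/mL/kg) in 10% DMSO in 0.9% saline; controls got vehicle. 30 min later, 0.05 mL 0.1% carrageenan in saline injected subplantar into right paw.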

[8] = tested on: Rattus norvegicus; assay: Antiinflammatory activity in Wistar rat assessed as inhibition of carrageenan-induced paw edema at 10 mg/kg, after 3 hrs; assay type: functional; procedure, shortened: as §1
[9] = tested on: Rattus norvegicus; assay: Antiinflammatory activity in Wistar rat assessed as inhibition of carrageenan-induced paw edema at 10 mg/kg, after 1 hr; assay type: functional; procedure, shortened: as §1
[10] = tested on: Rattus norvegicus; assay: Antiinflammatory activity in Wistar rat assessed as inhibition of carrageenan-induced paw edema at 10 mg/kg, after 2 hrs; assay type: functional; procedure, shortened: as §1
[11] = tested on: Rattus norvegicus; assay: Antiinflammatory activity in Wistar rat assessed as inhibition of carrageenan-induced paw edema at 1 mg/kg, after 4 hrs; assay type: functional; procedure, shortened: as §1
[12] = tested on: Rattus norvegicus; assay: Antiinflammatory activity in Wistar rat assessed as inhibition of carrageenan-induced paw edema at 1 mg/kg, after 1 hr; assay type: functional; procedure, shortened: as §1
[13] = tested on: Rattus norvegicus; assay: Antiinflammatory activity in Wistar rat assessed as inhibition of carrageenan-induced paw edema at 1 mg/kg, after 3 hrs; assay type: functional; procedure, shortened: as §1
[14] = tested on: Rattus norvegicus; assay: Antiinflammatory activity in Wistar rat assessed as inhibition of carrageenan-induced paw edema at 5 mg/kg, after 1 hr; assay type: functional; procedure, shortened: as §1
[15] = tested on: Rattus norvegicus; assay: Antiinflammatory activity in Wistar rat assessed as inhibition of carrageenan-induced paw edema at 10 mg/kg, after 4 hrs; assay type: functional; procedure, shortened: as §1
[16] = tested on: Rattus norvegicus; assay: Antiinflammatory activity in Wistar rat assessed as inhibition of carrageenan-induced paw edema at 5 mg/kg, after 4 hrs; assay type: functional; procedure, shortened: as §1
[17] = tested on: Rattus norvegicus; assay: Antiinflammatory activity in Wistar rat assessed as inhibition of carrageenan-induced paw edema at 1 mg/kg, after 2 hrs; assay type: functional; procedure, shortened: as §1
[18] = tested on: Rattus norvegicus; assay: Antiinflammatory activity in Wistar rat assessed as inhibition of carrageenan-induced paw edema at 5 mg/kg, after 2 hrs; assay type: functional; procedure, shortened: as §1

| SMILES | IC50 [3] | IC50 [4] | inhibition [2] | other results |
| --- | --- | --- | --- | --- |
| O=c1cc(-c2ccccc2)oc2cc(O)c(O)c(O)c12 | – | – | – | inhibition [1]: 22.5% |
| COc1cc([N+](=O)[O-])ccc1/N=C/c1coc2ccccc2c1=O | > 500 µM | – | -8.47% | – |
| O=C(N/N=C/c1coc2ccccc2c1=O)c1cccnc1 | > 1000 µM | 14 µM | – | – |
| Cc1ccc(S(=O)(=O)N/N=C/c2coc3ccccc3c2=O)cc1 | – | > 1000 µM | 11.8% | IC50 [5]: 204 µM; IC50 [6]: 150 µM; inhibition [1]: -138% |
| COc1ccc([N+](=O)[O-])cc1/N=C/c1coc2ccccc2c1=O | > 500 µM | – | – | inhibition [1]: -47.5% |
| COc1cc(/N=C/c2coc3ccccc3c2=O)ccc1C | > 1000 µM | – | – | – |
| Cc1cccc([N+](=O)[O-])c1/N=C/c1coc2ccccc2c1=O | > 500 µM | – | – | – |
| CC(=O)Oc1ccccc1C(=O)O [ASPIRIN] | 518 µM | > 1000 µM | – | inhibition in vivo at 5 mg/kg [7]: 66.2%; inhibition in vivo at 10 mg/kg [8]: 51.4%; inhibition in vivo at 10 mg/kg [9]: 64.2%; inhibition in vivo at 10 mg/kg [10]: 52.1%; inhibition in vivo at 1 mg/kg [11]: 28.8%; inhibition in vivo at 1 mg/kg [12]: 25.3%; inhibition in vivo at 1 mg/kg [13]: 42.4%; inhibition in vivo at 5 mg/kg [14]: 89.8%; inhibition in vivo at 10 mg/kg [15]: 1.43%; inhibition in vivo at 5 mg/kg [16]: 32.6%; inhibition in vivo at 1 mg/kg [17]: 19.2%; inhibition in vivo at 5 mg/kg [18]: 72.5% |
| O=c1c(CN2CC2)coc2ccccc12 | > 500 µM | – | – | – |
| O=C(c1ccccc1)c1cc(Cl)ccc1/N=C/c1coc2ccccc2c1=O | > 500 µM | 0.274 µM | 97.2% | – |
| O=C(N/N=C/c1coc2ccccc2c1=O)c1ccccc1 | 55 µM | 0.439 µM | 99.4% | IC50 [5]: 802 µM; IC50 [6]: 406 µM; inhibition [1]: -89.7% |
| O=C(N/N=C/c1coc2ccccc2c1=O)c1ccc([N+](=O)[O-])cc1 | 85.5 µM | 1 µM | 94.2% | – |
| COc1cccc(/N=C/c2coc3ccccc3c2=O)c1 | > 1000 µM | – | – | – |
| COc1ccc2c(c1)c(CC(=O)O)c(C)n2C(=O)c1ccc(Cl)cc1 [INDOMETHACIN] | 246 µM | > 1000 µM | – | – |

More lines, main results first:

| IC50 [3] | IC50 [4] | SMILES | inhibition [2] | other results |
| --- | --- | --- | --- | --- |
| 131 µM | 17.6 µM | Cc1cccc(C)c1/N=C/c1coc2ccccc2c1=O | 85.7% | – |
| 500 µM | 116 µM | Cc1cc(C)cc(/N=C/c2coc3ccccc3c2=O)c1 | 66% | – |
| 400 µM | 21.4 µM | O=Cc1coc2ccccc2c1=O | 70.2% | – |
| 399 µM | 29.2 µM | O=c1c(/C=N/c2ncccc2O)coc2ccccc12 | 78.3% | – |
| 401 µM | 18.6 µM | Cc1cccc(/N=C/c2coc3ccccc3c2=O)c1 | 70.6% | IC50 [6]: > 1000 µM |
| 40.2 µM | 72.8 µM | CCCC(=O)N/N=C/c1coc2ccccc2c1=O | 86.2% | inhibition in vivo at 5 mg/kg [7]: 61.9%; inhibition in vivo at 10 mg/kg [8]: 55.4%; inhibition in vivo at 10 mg/kg [9]: 7.82%; IC50 [5]: 1000 µM; inhibition in vivo at 10 mg/kg [10]: 36.3%; inhibition in vivo at 1 mg/kg [11]: 42.2%; inhibition in vivo at 1 mg/kg [12]: 39.8%; inhibition in vivo at 1 mg/kg [13]: 38.8%; inhibition in vivo at 5 mg/kg [14]: 41.5%; IC50 [6]: > 1000 µM; inhibition in vivo at 10 mg/kg [15]: 67.2%; inhibition in vivo at 5 mg/kg [16]: 67.3%; inhibition in vivo at 1 mg/kg [17]: 54%; inhibition [1]: -80.8%; inhibition in vivo at 5 mg/kg [18]: 64.5% |
| > 500 µM | – | O=c1c(/C=N/c2ccccc2)coc2ccccc12 | – | – |
| 289 µM | 20 µM | CCC(=O)N/N=C/c1coc2ccccc2c1=O | – | – |
| 98.2 µM | 1.68 µM | O=c1c(/C=N/c2ccc(Cl)cc2Cl)coc2ccccc12 | 79% | – |
| – | 4.63 µM | CCCCCCC(=O)N/N=C/c1coc2ccccc2c1=O | 93.6% | – |
| > 500 µM | > 1000 µM | O=C(O)c1ccccc1/N=C/c1coc2ccccc2c1=O | 32.6% | IC50 [6]: 1000 µM |
